Data set [1] deals with Autotaxin (Homo sapiens, UniProt Q13822). The data set can be described thus: Inhibition of human ATX using LPC (16:0) as substrate after 30 mins by horseradish peroxidase/choline oxidase coupled enzyme based spectrophotometric analysis.
Data set [2] concerns the target Voltage-gated inwardly rectifying potassium channel KCNH2 (Homo sapiens, UniProt Q12809). The experiment in a line: Inhibition of human ERG by automated patch clamp assay. (In general: In patch-clamp work, channel activity is measured electrically.)
Another data set concerns the target Cytochrome P450 3A4 (Homo sapiens, UniProt P08684). The data set can be described thus: Time-dependent inhibition of human liver microsomes CYP3A4. Format: ADME.
Data set [3] concerns the target Autotaxin (Rattus norvegicus, UniProt Q64610). The data set can be described thus: Inhibition of ATX in rat plasma assessed as reduction in LPA 18:2 production after 2 hrs by LC-MS/MS analysis.
Data set [4] is described as follows: Plasma clearance in mouse at 1 mg/kg, iv. Format: ADME, organism-based.
Data set [5] can be described thus: Oral bioavailability in mouse at 5 mg/kg. It counts as ADME, organism-based. The conditions noted are these: in vivo.
The nature of data set [6]: Plasma clearance in rat at 1 mg/kg, iv. It counts as ADME, organism-based.
Data set [7] in a line: Oral bioavailability in rat at 5 mg/kg. Format: ADME, organism-based. Conditions: in vivo.
The nature of data set [8]: Chemical stability of the compound in DMSO by 1H NMR analysis. Format: physicochemical.
Data set [9] can be described thus: Chemical stability of the compound in DMSO by LC-MS analysis. It counts as physicochemical.
For data set [10], the system named is Mus musculus. The data set can be described thus: Anti-fibrotic activity in BML-induced pulmonary fibrosis C57BL/6 mouse model assessed as reduction in fibrotic thickening of aveolar/bronchial walls at 50 mg/kg, po administered bid with 7.5 hrs interval between 2 doses for 21 days relative to control. Format: functional, organism-based. The method in brief: (§1)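 Male C57Bl/6 mice, 11 weeks at delivery, anesthetized and given intranasal bleomycin 30 μg/50 μL; PBS controls. Oral dosing twice daily, 7.5 h apart, 10 mL/kg, from challenge day for 21 days: test agent in PEG 200/0.5% MC, pirfenidone in 0.5% CMC, vehicle controls; 14−24 mice per group. Lungs stained by Mallory method, scored 1–5 (Matsuse-modified Ashcroft) as mean of 10 low-power fields; group median, Mann−Whitney.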

Data set [11] has as its system Mus musculus. The experiment in a line: Anti-fibrotic activity in BML-induced pulmonary fibrosis C57BL/6 mouse model assessed as reduction in fibrous area with severe distortion of lung structure at 50 mg/kg, po administered bid with 7.5 hrs interval between 2 doses for 21 days relative to control. Format: functional, organism-based. The procedure, abridged:
as §1

The test system of data set [12] is Mus musculus. The experiment in a line: Anti-fibrotic activity in BML-induced pulmonary fibrosis C57BL/6 mouse model assessed as reduction in fibrosis with damage of pulmonary structure at 50 mg/kg, po administered bid with 7.5 hrs interval between 2 doses for 21 days relative to control. It counts as functional, organism-based. The procedure, abridged:
as §1

The structures appear in SMILES notation. The source made the active and inactive calls. No cut-off for these calls is given here. Some results are limits rather than exact numbers.

Chain of Cytochrome P450 3A4 (P08684 whole entry): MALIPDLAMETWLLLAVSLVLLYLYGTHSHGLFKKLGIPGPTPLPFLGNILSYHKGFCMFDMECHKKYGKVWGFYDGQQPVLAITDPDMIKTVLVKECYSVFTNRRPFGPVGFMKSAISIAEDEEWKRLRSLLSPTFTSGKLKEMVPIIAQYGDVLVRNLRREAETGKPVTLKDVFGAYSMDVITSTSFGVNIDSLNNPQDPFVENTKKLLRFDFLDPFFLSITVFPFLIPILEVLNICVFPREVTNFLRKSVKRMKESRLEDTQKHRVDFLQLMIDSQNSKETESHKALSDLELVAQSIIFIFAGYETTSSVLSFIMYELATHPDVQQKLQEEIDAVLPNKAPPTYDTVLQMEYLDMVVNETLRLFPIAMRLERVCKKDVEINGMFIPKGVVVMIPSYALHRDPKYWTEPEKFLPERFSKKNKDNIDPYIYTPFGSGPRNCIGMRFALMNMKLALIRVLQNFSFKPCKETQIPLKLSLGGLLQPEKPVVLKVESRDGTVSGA
Chain of Voltage-gated inwardly rectifying potassium channel KCNH2 (Q12809 whole entry): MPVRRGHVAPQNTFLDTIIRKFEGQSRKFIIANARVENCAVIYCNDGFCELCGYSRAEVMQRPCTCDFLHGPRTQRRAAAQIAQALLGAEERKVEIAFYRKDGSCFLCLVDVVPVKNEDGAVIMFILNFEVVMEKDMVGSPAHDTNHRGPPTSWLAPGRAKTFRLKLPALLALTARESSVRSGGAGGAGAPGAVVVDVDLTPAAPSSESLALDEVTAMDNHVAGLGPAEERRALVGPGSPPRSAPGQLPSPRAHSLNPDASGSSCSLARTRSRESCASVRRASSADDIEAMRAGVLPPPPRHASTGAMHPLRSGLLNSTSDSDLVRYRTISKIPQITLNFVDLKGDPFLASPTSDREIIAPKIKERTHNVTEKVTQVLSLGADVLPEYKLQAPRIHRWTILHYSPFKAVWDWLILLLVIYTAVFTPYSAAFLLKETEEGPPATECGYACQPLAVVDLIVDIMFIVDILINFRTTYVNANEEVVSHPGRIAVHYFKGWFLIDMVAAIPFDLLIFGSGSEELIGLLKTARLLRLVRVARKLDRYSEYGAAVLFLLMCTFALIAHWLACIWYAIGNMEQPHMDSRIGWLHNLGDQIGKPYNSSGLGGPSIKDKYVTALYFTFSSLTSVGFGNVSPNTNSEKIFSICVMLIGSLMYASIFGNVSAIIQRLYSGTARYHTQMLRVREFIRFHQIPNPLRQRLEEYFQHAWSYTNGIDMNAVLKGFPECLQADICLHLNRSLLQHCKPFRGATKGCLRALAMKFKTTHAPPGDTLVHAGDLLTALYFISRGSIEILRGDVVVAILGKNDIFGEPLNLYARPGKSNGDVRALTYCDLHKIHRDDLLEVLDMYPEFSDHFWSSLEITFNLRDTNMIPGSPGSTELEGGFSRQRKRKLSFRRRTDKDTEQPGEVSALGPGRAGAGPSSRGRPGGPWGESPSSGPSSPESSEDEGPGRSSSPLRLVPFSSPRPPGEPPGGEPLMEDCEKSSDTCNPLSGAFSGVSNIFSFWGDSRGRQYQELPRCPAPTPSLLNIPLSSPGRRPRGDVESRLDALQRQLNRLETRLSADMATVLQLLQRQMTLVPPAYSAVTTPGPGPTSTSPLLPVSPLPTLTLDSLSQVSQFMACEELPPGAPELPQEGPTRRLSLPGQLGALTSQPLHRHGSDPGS

In general, IC50 refers to the midpoint of a concentration-inhibition curve. For orientation: clearance means the rate of elimination divided by the concentration. Low values mean inefficient removal, high ones efficient removal. In general, bioavailability refers to dose-corrected exposure relative to a reference, in per cent. Low readings indicate little systemic uptake, high ones much systemic uptake. Take `CCc1nc2ccc(C3CCN(CC(=O)N4CC(O)C4)CC3)cn2c1N(C)c1nc(-c2ccc(F)cc2)c(C#N)s1`: the half-inhibitory concentration (IC50) amounted to 27 nM at Autotaxin [1], 2900 nM in data set [2] and 22 nM on Autotaxin [3]. The TDI result on Cytochrome P450 3A4 is listed as “Active”. Further, the values for the clearance in [4] and in data set [6] were 20 mL/min/kg and 51.7 mL/min/kg, respectively. The bioavailability in data set [5] stood at 12%; in [7], 15%.
Molecule `CCc1nc2ccc(C3CCN(CC(=O)N4CC(O)C4)CC3)cn2c1N(C)c1nc(-c2ccc(F)cc2)cs1` yielded an IC50 at Autotaxin [1] of 246 nM. Moreover, the TDI entry on Cytochrome P450 3A4 is “Active”.
On Autotaxin [1], `CCc1nc2ccc(C3CCN(CC(=O)N4CC(O)C4)CC3)nn2c1N(C)c1nc(-c2ccc(F)cc2C#N)ns1` registered an IC50 of 297 nM. The TDI entry on Cytochrome P450 3A4 is given as “Active”.
Turning to `CCc1nc2cc(C)c(C3CCN(CC(=O)N4CC(O)C4)CC3)cn2c1N(C)c1nc(-c2ccc(F)cc2)cs1`, the IC50 at Autotaxin [1] stood at 811 nM. Further, the TDI result on Cytochrome P450 3A4 is “Not Active”.
On to `CCc1nc2cnc(N3CCN(CC(=O)N4CC(O)C4)CC3)cn2c1N(C)c1nc(-c2ccc(F)cc2)c(C#N)s1`, for which the IC50 on Autotaxin [1] is 102 nM. Also, the TDI entry on Cytochrome P450 3A4 was “Not Active”. Moreover, the Stability result in data set [8] and in data set [9] was “Unstable” in each case.
Consider `CCc1nc2ccc(N3CCN(CC(=O)N4CC(O)C4)CC3)cn2c1N(C)c1nc(-c2ccc(F)cc2)c(C#N)s1`, for which the IC50 on Autotaxin [1] was 26 nM; in [2], over 11000 nM. Moreover, at Cytochrome P450 3A4, the TDI result is given as “Active”.
At Autotaxin [1], `CCc1nc2c(C)cc(C3CCN(CC(=O)N4CC(O)C4)CC3)cn2c1N(C)c1nc(-c2ccc(F)cc2)c(C#N)s1` displayed an IC50 of 103 nM. Further, the TDI entry on Cytochrome P450 3A4 was “Not Active”.
With `CCc1nc2ccc(C3CCN(CC(=O)N4CC(O)C4)CC3)nn2c1N(C)c1ccc(C#N)c(-c2ccc(F)cc2)n1`, the IC50 at Autotaxin [1] came out at 192 nM. In addition, the TDI result at Cytochrome P450 3A4 is recorded as “Active”.
The matching figures for `CCc1nc2ccc(N3CCN(CC(=O)N4CC(O)C4)CC3)nn2c1N(C)c1nc(-c2ccc(F)cc2)c(C#N)s1`: 60 nM and “Active”.
The matching figures for `CCc1nc2ccc(N3CCN(CC(=O)N4CC(O)C4)CC3)cn2c1N(C)c1nc(-c2ccc(F)cc2)cs1`: 274 nM and “Active”.
Turning to `Cc1ccc(=O)n(-c2ccccc2)c1`, the outcome with Mus musculus [10], in the data set on Mus musculus [11] and in the data set on Mus musculus [12] was Active.

(Values after ChEMBL document CHEMBL4049443, “Discovery of 2-[[2-Ethyl-6-[4-[2-(3-hydroxyazetidin-1-yl)-2-oxoethyl]piperazin-1-yl]-8-methylimidazo[1,2-a]pyridin-3-yl]methylamino]-4-(4-fluorophenyl)thiazole-5-carbonitrile (GLPG1690), a First-in-Class Autotaxin Inhibitor Undergoing Clinical Evaluation for the Treatment of Idiopathic Pulmonary …” (J Med Chem, 2017).)
